Data from ChEMBL document CHEMBL1914326, “Synthesis and anticonvulsant properties of new acetamide derivatives of phthalimide, and its saturated cyclohexane and norbornene analogs” (Eur J Med Chem, 2011).
Calls of active or inactive are those of the source. No cut-off for these calls is given here.

Tests used:
Mus musculus [1] = test: Neurotoxicity in CF1 albino mouse assessed as unable to grasp rotarod at 300 mg/kg, ip after 0.5 hrs by rotarod test; assay type: toxicity, organism-based; parameters: dose 300 mg/kg, route intraperitoneal; settings: in vivo
Outline: (§1)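 Acute neurotoxicity was scored on the minimal motor impairment rotorod test in male CF-1 mice. Animals in groups of eight were dosed i.p. at 30, 100 or 300 mg/kg in 0.5% methylcellulose/water and examined at 0.5 and 4 h. Untreated controls keep their balance on the rod for a prolonged time. The minimum dose causing impairment was recorded.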

Mus musculus [2] = test: Anticonvulsant activity in CF1 albino mouse assessed as protection against subcutaneous pentylenetetrazole-induced seizures at 300 mg/kg, ip after 0.5 hrs; assay type: functional, organism-based; parameters: dose 300 mg/kg
Outline: (§2)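 Male CF-1 mice in groups of eight were dosed i.p. at 30, 100 or 300 mg/kg in 0.5% methylcellulose/water. At 0.5 and 4 h, pentylenetetrazole 85 mg/kg (CD97 dose) was given s.c. This dose produces clonic seizures lasting at least 5 s. The minimum protective dose was recorded, with a top dose of 300 mg/kg.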

Mus musculus [3] = test: Anticonvulsant activity in ip dosed CF1 albino mouse assessed as protection against maximal electroshock after 0.5 hrs; assay type: functional; settings: read-out: MED
Outline: (§3)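 Male albino CF-1 mice in groups of eight received i.p. doses of 30, 100 and 300 mg/kg, suspended in 0.5% methylcellulose/water. Maximal electroshock seizures were tested at 0.5 and 4 h, with one additional 0.25 h reading at 100 mg/kg. The minimum dose giving protection was recorded. A dash means no activity at 300 mg/kg.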

Mus musculus [4] = test: Anticonvulsant activity in ip dosed CF1 albino mouse assessed as protection against maximal electroshock after 4 hrs; assay type: functional; settings: read-out: MED; outline: as §3
Mus musculus [5] = test: Neurotoxicity in CF1 albino mouse assessed as unable to grasp rotarod at 300 mg/kg, ip after 4 hrs by rotarod test; assay type: toxicity, organism-based; parameters: dose 300 mg/kg, route intraperitoneal; settings: in vivo; outline: as §1
Mus musculus [6] = test: Anticonvulsant activity in CF1 albino mouse assessed as protection against subcutaneous pentylenetetrazole-induced seizures at 300 mg/kg, ip after 4 hrs; assay type: functional, organism-based; parameters: dose 300 mg/kg; outline: as §2
Mus musculus [7] = test: Anticonvulsant activity in CF1 albino mouse assessed as protection against maximal electroshock at 300 mg/kg, ip after 0.5 hrs; assay type: functional, organism-based; parameters: dose 300 mg/kg; outline: as §3
Mus musculus [8] = test: Neurotoxicity in ip dosed CF1 albino mouse assessed as minimum dose required to cause tremors after 0.5 hrs by rotarod test; assay type: toxicity, organism-based; settings: in vivo
Mus musculus [9] = test: Anticonvulsant activity in CF1 albino mouse assessed as protection against maximal electroshock at 300 mg/kg, ip after 4 hrs; assay type: functional, organism-based; parameters: dose 300 mg/kg; outline: as §3
Mus musculus [10] = test: Neurotoxicity in CF1 albino mouse assessed as motor impairment at 300 mg/kg, ip after 4 hrs by rotarod test; assay type: toxicity, organism-based; parameters: dose 300 mg/kg, route intraperitoneal; settings: in vivo; outline: as §1
Rattus norvegicus [11] = test: Anticonvulsant activity in Sprague-Dawley albino rat assessed as protection against maximal electroshock at 30 mg/kg, po after 0.25 hrs; assay type: functional
Outline: (§4)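 Male Sprague-Dawley rats in groups of four received 30 mg/kg p.o. as a suspension in 0.5% methylcellulose/water. Maximal electroshock seizure protection was scored at 0.25, 0.5, 1, 2 and 4 h and reported as rats protected/rats tested.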

Rattus norvegicus [12] = test: Anticonvulsant activity in Sprague-Dawley albino rat assessed as protection against maximal electroshock at 30 mg/kg, po after 1 hr; assay type: functional; outline: as §4
Mus musculus [13] = test: Neurotoxicity in CF1 albino mouse assessed as motor impairment at 300 mg/kg, ip after 0.5 hrs by rotarod test; assay type: toxicity, organism-based; parameters: dose 300 mg/kg, route intraperitoneal; settings: in vivo; outline: as §1
Rattus norvegicus [14] = test: Anticonvulsant activity in Sprague-Dawley albino rat assessed as protection against maximal electroshock at 30 mg/kg, po after 0.5 hrs; assay type: functional; outline: as §4
Rattus norvegicus [15] = test: Neurotoxicity in Sprague-Dawley albino rat assessed as motor impairment at 30 mg/kg, po by rotarod test; assay type: toxicity, organism-based; parameters: dose 30 mg/kg, route oral; settings: in vivo
Outline: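 Male Sprague-Dawley rats in groups of four were given 30 mg/kg orally in 0.5% methylcellulose/water. Motor impairment was then assessed on the standardized minimal motor impairment rotorod test.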

Mus musculus [16] = test: Anticonvulsant activity in CF1 albino mouse assessed as protection against maximal electroshock at 100 mg/kg, ip after 0.25 hrs; assay type: functional, organism-based; parameters: dose 100 mg/kg; outline: as §3
Rattus norvegicus [17] = test: Anticonvulsant activity in Sprague-Dawley albino rat assessed as protection against maximal electroshock at 30 mg/kg, po after 2 hrs; assay type: functional; outline: as §4
Rattus norvegicus [18] = test: Anticonvulsant activity in Sprague-Dawley albino rat assessed as protection against maximal electroshock at 30 mg/kg, po after 4 hrs; assay type: functional; outline: as §4

| SMILES | Activity (Mus musculus [1]) | Activity (Mus musculus [2]) | minimal effective dose (Mus musculus [3]) | minimal effective dose (Mus musculus [4]) | Activity (Mus musculus [5]) | Activity (Mus musculus [6]) | Activity (Mus musculus [7]) | Activity (Mus musculus [8]) | Activity (Mus musculus [9]) | Activity (Mus musculus [10]) | Activity (Rattus norvegicus [11]) | Activity (Rattus norvegicus [12]) | Activity (Mus musculus [13]) | Activity (Rattus norvegicus [14]) | Activity (Rattus norvegicus [15]) | Activity (Mus musculus [16]) | Activity (Rattus norvegicus [17]) | Activity (Rattus norvegicus [18]) |
| --- | --- | --- | --- | --- | --- | --- | --- | --- | --- | --- | --- | --- | --- | --- | --- | --- | --- | --- |
| O=C(CN1C(=O)c2ccccc2C1=O)N1CCOCC1 | Toxic | inactive | 100 mg/kg | 100 mg/kg | Toxic | inactive |  |  |  |  |  |  |  |  |  |  |  |  |
| O=C(CN1C(=O)C2CCCCC2C1=O)N1CCN(c2cccc(Cl)c2Cl)CC1 (stereo not given) |  | inactive |  |  |  | inactive | inactive | Toxic | inactive | Non-toxic |  |  |  |  |  |  |  |  |
| O=C(CN1C(=O)C2CCCCC2C1=O)N1CCN(c2ccc(F)cc2)CC1 (stereo not given) |  | inactive | 300 mg/kg | 300 mg/kg |  | inactive |  |  |  | Non-toxic | 0% | 25% | Non-toxic | 50% | Non-toxic | Active | 0% | 0% |
